# Measured values: ChEMBL document CHEMBL1158563, “Identification of benzimidazole-based inhibitors of the mitogen activated kinase-5 signaling pathway” (2010)
# Legend:
# CCRF-CEM = test: Cytotoxicity against human CCRF-CEM cells at 10 uM assessed as cell growth relative to control; type: functional; conditions: read-out: Activity
# HL-60(TB) = test: Cytotoxicity against human HL-60(TB) cells at 10 uM assessed as cell growth relative to control; type: functional; conditions: read-out: Activity
# K562 = test: Cytotoxicity against human K562 cells at 10 uM assessed as cell growth relative to control; type: functional; conditions: read-out: Activity
# MOLT-4 = test: Cytotoxicity against human MOLT4 cells at 10 uM assessed as cell growth relative to control; type: functional; conditions: read-out: Activity
# [1] = Cytotoxicity against human […] cells at 10 uM assessed as cell growth relative to control; type: functional; conditions: read-out: Activity
# SR = test: Cytotoxicity against human SR cells at 10 uM assessed as cell growth relative to control; type: functional; conditions: read-out: Activity
# A549 = test: Cytotoxicity against human A549 cells at 10 uM assessed as cell growth relative to control; type: functional; conditions: read-out: Activity
# EKVX = test: Cytotoxicity against human EKVX cells at 10 uM assessed as cell growth relative to control; type: functional; conditions: read-out: Activity
# HOP-62 = test: Cytotoxicity against human HOP62 cells at 10 uM assessed as cell growth relative to control; type: functional; conditions: read-out: Activity
# HOP-92 = test: Cytotoxicity against human HOP92 cells at 10 uM assessed as cell growth relative to control; type: functional; conditions: read-out: Activity
# NCI-H226 = test: Cytotoxicity against human NCI-H226 cells at 10 uM assessed as cell growth relative to control; type: functional; conditions: read-out: Activity
# NCI-H23 = test: Cytotoxicity against human NCI-H23 cells at 10 uM assessed as cell growth relative to control; type: functional; conditions: read-out: Activity
# NCI-H322M = test: Cytotoxicity against human NCI-H322M cells at 10 uM assessed as cell growth relative to control; type: functional; conditions: read-out: Activity
# NCI-H460 = test: Cytotoxicity against human NCI-H460 cells at 10 uM assessed as cell growth relative to control; type: functional; conditions: read-out: Activity
# NCI-H522 = test: Cytotoxicity against human NCI-H522 cells at 10 uM assessed as cell growth relative to control; type: functional; conditions: read-out: Activity
# COLO 205 = test: Cytotoxicity against human COLO205 cells at 10 uM assessed as cell growth relative to control; type: functional; conditions: read-out: Activity
# HCC 2998 = test: Cytotoxicity against human HCC2998 cells at 10 uM assessed as cell growth relative to control; type: functional; conditions: read-out: Activity
# HCT-116 = test: Cytotoxicity against human HCT116 cells at 10 uM assessed as cell growth relative to control; type: functional; conditions: read-out: Activity
# HCT-15 = test: Cytotoxicity against human HCT15 cells at 10 uM assessed as cell growth relative to control; type: functional; conditions: read-out: Activity
# HT-29 = test: Cytotoxicity against human HT-29 cells at 10 uM assessed as cell growth relative to control; type: functional; conditions: read-out: Activity
# KM12 = test: Cytotoxicity against human KM12 cells at 10 uM assessed as cell growth relative to control; type: functional; conditions: read-out: Activity
# SW-620 = test: Cytotoxicity against human SW620 cells at 10 uM assessed as cell growth relative to control; type: functional; conditions: read-out: Activity
# SF-268 = test: Cytotoxicity against human SF268 cells at 10 uM assessed as cell growth relative to control; type: functional; conditions: read-out: Activity
# SF-295 = test: Cytotoxicity against human SF295 cells at 10 uM assessed as cell growth relative to control; type: functional; conditions: read-out: Activity
# SF-539 = test: Cytotoxicity against human SF539 cells at 10 uM assessed as cell growth relative to control; type: functional; conditions: read-out: Activity
# SNB-19 = test: Cytotoxicity against human SNB19 cells at 10 uM assessed as cell growth relative to control; type: functional; conditions: read-out: Activity
# SNB-75 = test: Cytotoxicity against human SNB75 cells at 10 uM assessed as cell growth relative to control; type: functional; conditions: read-out: Activity
# U-251 = test: Cytotoxicity against human U251 cells at 10 uM assessed as cell growth relative to control; type: functional; conditions: read-out: Activity
# LOX IMVI = test: Cytotoxicity against human LOXIMVI cells at 10 uM assessed as cell growth relative to control; type: functional; conditions: read-out: Activity
# Malme-3M = test: Cytotoxicity against human MALME-3M cells at 10 uM assessed as cell growth relative to control; type: functional; conditions: read-out: Activity
# M14 = test: Cytotoxicity against human M14 cells at 10 uM assessed as cell growth relative to control; type: functional; conditions: read-out: Activity
# MDA-MB-435 = test: Cytotoxicity against human MDA-MB-435 cells at 10 uM assessed as cell growth relative to control; type: functional; conditions: read-out: Activity
# SK-MEL-2 = test: Cytotoxicity against human SK-MEL-2 cells at 10 uM assessed as cell growth relative to control; type: functional; conditions: read-out: Activity
# SK-MEL-28 = test: Cytotoxicity against human SK-MEL-28 cells at 10 uM assessed as cell growth relative to control; type: functional; conditions: read-out: Activity
# SK-MEL-5 = test: Cytotoxicity against human SK-MEL-5 cells at 10 uM assessed as cell growth relative to control; type: functional; conditions: read-out: Activity
# UACC-257 = test: Cytotoxicity against human UACC257 cells at 10 uM assessed as cell growth relative to control; type: functional; conditions: read-out: Activity
# UACC-62 = test: Cytotoxicity against human UACC62 cells at 10 uM assessed as cell growth relative to control; type: functional; conditions: read-out: Activity
# IGROV-1 = test: Cytotoxicity against human IGROV1 cells at 10 uM assessed as cell growth relative to control; type: functional; conditions: read-out: Activity
# OVCAR-3 = test: Cytotoxicity against human OVCAR-3 cells at 10 uM assessed as cell growth relative to control; type: functional; conditions: read-out: Activity
# OVCAR-4 = test: Cytotoxicity against human OVCAR4 cells at 10 uM assessed as cell growth relative to control; type: functional; conditions: read-out: Activity
# OVCAR-5 = test: Cytotoxicity against human OVCAR5 cells at 10 uM assessed as cell growth relative to control; type: functional; conditions: read-out: Activity
# OVCAR-8 = test: Cytotoxicity against human OVCAR8 cells at 10 uM assessed as cell growth relative to control; type: functional; conditions: read-out: Activity
# SK-OV-3 = test: Cytotoxicity against human SKOV3 cells at 10 uM assessed as cell growth relative to control; type: functional; conditions: read-out: Activity
# 786-0 = test: Cytotoxicity against human 786-0 cells at 10 uM assessed as cell growth relative to control; type: functional; conditions: read-out: Activity
# A498 = test: Cytotoxicity against human A498 cells at 10 uM assessed as cell growth relative to control; type: functional; conditions: read-out: Activity
# ACHN = test: Cytotoxicity against human ACHN cells at 10 uM assessed as cell growth relative to control; type: functional; conditions: read-out: Activity
# CAKI-1 = test: Cytotoxicity against human Caki1 cells at 10 uM assessed as cell growth relative to control; type: functional; conditions: read-out: Activity
# RXF 393 = test: Cytotoxicity against human RXF393 cells at 10 uM assessed as cell growth relative to control; type: functional; conditions: read-out: Activity
# SN12C = test: Cytotoxicity against human SN12C cells at 10 uM assessed as cell growth relative to control; type: functional; conditions: read-out: Activity
# TK-10 = test: Cytotoxicity against human TK10 cells at 10 uM assessed as cell growth relative to control; type: functional; conditions: read-out: Activity
# UO-31 = test: Cytotoxicity against human UO31 cells at 10 uM assessed as cell growth relative to control; type: functional; conditions: read-out: Activity
# DU-145 = test: Cytotoxicity against human DU145 cells at 10 uM assessed as cell growth relative to control; type: functional; conditions: read-out: Activity
# MCF7 = test: Cytotoxicity against human MCF7 cells at 10 uM assessed as cell growth relative to control; type: functional; conditions: read-out: Activity
# MDA-MB-231 = test: Cytotoxicity against human MDA-MB-231 cells at 10 uM assessed as cell growth relative to control; type: functional; conditions: read-out: Activity
# [2] = Cytotoxicity against human Hs 578T cells at 10 uM assessed as cell growth relative to control; type: functional; conditions: read-out: Activity
# BT-549 = test: Cytotoxicity against human BT549 cells at 10 uM assessed as cell growth relative to control; type: functional; conditions: read-out: Activity
# T47D = test: Cytotoxicity against human T47D cells at 10 uM assessed as cell growth relative to control; type: functional; conditions: read-out: Activity
# MDA-MB-468 = test: Cytotoxicity against human MDA-MB-468 cells at 10 uM assessed as cell growth relative to control; type: functional; conditions: read-out: Activity
# NCI/ADR-RES = test: Cytotoxicity against human NCI/ADR-RES cells at 10 uM assessed as cell growth relative to control; type: functional; conditions: read-out: Activity
# [3] = target: T1, Dual specificity mitogen-activated protein kinase kinase 5 (Homo sapiens) (UniProt Q13163); test: Inhibition of EGF-induced MEK5-mediated ERK5 phosphorylation in human HEK293 cells at 10 uM treated after 30 mins EGF challenge measured after 30 mins by Western blot analysis relative to control; type: cell-based; design: scale not given: the % may be the effect or the level left
# T1 sequence (whole entry): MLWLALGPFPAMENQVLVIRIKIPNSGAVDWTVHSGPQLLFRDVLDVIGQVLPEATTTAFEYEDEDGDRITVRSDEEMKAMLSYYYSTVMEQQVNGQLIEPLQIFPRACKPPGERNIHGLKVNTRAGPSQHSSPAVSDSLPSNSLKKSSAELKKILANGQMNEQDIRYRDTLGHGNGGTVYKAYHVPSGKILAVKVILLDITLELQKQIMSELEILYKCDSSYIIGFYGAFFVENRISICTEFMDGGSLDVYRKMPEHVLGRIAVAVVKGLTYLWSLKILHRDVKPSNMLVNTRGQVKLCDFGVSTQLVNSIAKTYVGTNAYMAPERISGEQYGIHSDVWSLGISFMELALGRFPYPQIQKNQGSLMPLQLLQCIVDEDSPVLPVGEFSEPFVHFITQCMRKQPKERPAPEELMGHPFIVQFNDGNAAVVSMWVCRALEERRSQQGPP
# How it was run: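 HEK293 cells were grown in medium with 10% heat-inactivated FBS and 0.5% penicillin/streptomycin at 37 °C, 5% CO2. They were stimulated with 50 ng/mL EGF, then given 10 µM compound (final) 30 min later, and lysed 30 min after that in 1% Triton buffer. 60 µg protein was run on 10% SDS gels and blotted for pERK1/2 (1:1000) or pERK5 (1:500).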
structure (smiles),measurement,setting,value
COc1cc(NCc2ccccc2)c2ncn(C(C)C)c2c1,growth at 10 µM,CCRF-CEM,93.9%
same,growth at 10 µM,HL-60(TB),50.3%
same,growth at 10 µM,K562,64.2%
same,growth at 10 µM,MOLT-4,78.7%
same,growth at 10 µM,[1],71.5%
same,growth at 10 µM,SR,51.7%
same,growth at 10 µM,A549,110%
same,growth at 10 µM,EKVX,93.9%
same,growth at 10 µM,HOP-62,101%
same,growth at 10 µM,HOP-92,84.5%
same,growth at 10 µM,NCI-H226,97.1%
same,growth at 10 µM,NCI-H23,91.1%
same,growth at 10 µM,NCI-H322M,115%
same,growth at 10 µM,NCI-H460,107%
same,growth at 10 µM,NCI-H522,87%
same,growth at 10 µM,COLO 205,118%
same,growth at 10 µM,HCC 2998,104%
same,growth at 10 µM,HCT-116,103%
same,growth at 10 µM,HCT-15,97.9%
same,growth at 10 µM,HT-29,109%
same,growth at 10 µM,KM12,104%
same,growth at 10 µM,SW-620,146%
same,growth at 10 µM,SF-268,125%
same,growth at 10 µM,SF-295,138%
same,growth at 10 µM,SF-539,96.2%
same,growth at 10 µM,SNB-19,90.7%
same,growth at 10 µM,SNB-75,92.3%
same,growth at 10 µM,U-251,103%
same,growth at 10 µM,LOX IMVI,115%
same,growth at 10 µM,Malme-3M,49.2%
same,growth at 10 µM,M14,109%
same,growth at 10 µM,MDA-MB-435,122%
same,growth at 10 µM,SK-MEL-2,91.6%
same,growth at 10 µM,SK-MEL-28,125%
same,growth at 10 µM,SK-MEL-5,122%
same,growth at 10 µM,UACC-257,105%
same,growth at 10 µM,UACC-62,97.3%
same,growth at 10 µM,IGROV-1,92.5%
same,growth at 10 µM,OVCAR-3,103%
same,growth at 10 µM,OVCAR-4,80.6%
same,growth at 10 µM,OVCAR-5,97.2%
same,growth at 10 µM,OVCAR-8,98.7%
same,growth at 10 µM,SK-OV-3,110%
same,growth at 10 µM,786-0,96.8%
same,growth at 10 µM,A498,106%
same,growth at 10 µM,ACHN,105%
same,growth at 10 µM,CAKI-1,97.2%
same,growth at 10 µM,RXF 393,91.2%
same,growth at 10 µM,SN12C,104%
same,growth at 10 µM,TK-10,136%
same,growth at 10 µM,UO-31,83.2%
same,growth at 10 µM,DU-145,136%
same,growth at 10 µM,MCF7,5.8%
same,growth at 10 µM,MDA-MB-231,111%
same,growth at 10 µM,[2],174%
same,growth at 10 µM,BT-549,55.6%
same,growth at 10 µM,T47D,80.1%
same,growth at 10 µM,MDA-MB-468,36.5%
same,growth at 10 µM,NCI/ADR-RES,96.5%
COc1cc(NCc2ccccc2)c2ncn(Cc3ccccc3)c2c1,Activity,[3],136%
